In the library only some 2.4% were active in any assay of this set; here they are far more common.
NPY1 pot ag: potentiators or agonists of human neuropeptide Y receptor Y1; AID 1304; NPY-Y1 expressing cells, potentiator/agonist activation; activation, % at 3.6 µM; P25929; 220,000 tested, 0.37% active; in the data active = activation above about 33%, passing the limit was not always enough;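 note: cells stimulated with NPY at EC10 then isoproterenol at EC100; 0% = low agonist plus stimulus and 100% = saturating agonist plus stimulus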
Target sequence (P25929 whole entry, looked up): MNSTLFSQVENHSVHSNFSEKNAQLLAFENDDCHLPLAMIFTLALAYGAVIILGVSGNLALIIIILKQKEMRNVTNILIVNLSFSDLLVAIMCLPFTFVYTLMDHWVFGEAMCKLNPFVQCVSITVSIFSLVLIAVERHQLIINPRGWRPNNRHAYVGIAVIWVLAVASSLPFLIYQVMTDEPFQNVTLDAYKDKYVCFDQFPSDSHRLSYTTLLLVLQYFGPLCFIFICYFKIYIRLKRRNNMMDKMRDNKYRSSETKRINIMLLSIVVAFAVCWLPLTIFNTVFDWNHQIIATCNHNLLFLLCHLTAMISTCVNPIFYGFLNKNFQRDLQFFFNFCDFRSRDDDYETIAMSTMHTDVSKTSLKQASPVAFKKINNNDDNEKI
S1P4 antag: blocks the human S1P4 receptor; O95977; S1P4-expressing cells, antagonist mode, reporter read-out; inhibition, % at 4.98 µM; 220,000 tested, 0.26% active; AID 1510; in the data active = inhibition above about 29%;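 note: 0% = wells stimulated with agonist and 100% = vehicle wells without agonist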
NPY-Y2 antag: antagonists of human neuropeptide Y receptor Y2; P49146; NPY-Y2 expressing cells, antagonist mode; inhibition, % at 2.7 µM; 140,000 tested, 0.99% active; in the data active = inhibition above about 17%;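 note: 0% = vehicle with agonist challenge and 100% = reference antagonist with challenge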
S1P4 agonist: activates the human S1P4 receptor. 220,000 tested, 0.35% active. activation, % at 4.98 µM. AID 1509. S1P4-expressing cell line, agonist reporter assay; in the data active = activation above about 11%;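 note: 0% = DMSO vehicle and 100% = reference agonist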
NPY-Y2 PAM-ag: potentiators or agonists of human neuropeptide Y receptor Y2; P49146; cells expressing NPY-Y2, potentiator/agonist read-out; activation, % at 3.6 µM; 220,000 tested, 0.45% active; AID 1359; in the data active = activation above about 27%;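 note: cells stimulated with NPY near EC25 plus isoproterenol at EC100; 0% = vehicle plus submaximal agonist and 100% = vehicle plus saturating agonist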
NPY-Y1 antag: antagonists of human neuropeptide Y receptor Y1. AID 1040. inhibition, % at 3.6 µM. P25929. HEK293-CNG Y1 cells, membrane potential fluorescence; NPY at EC95, then isoproterenol. 200,000 tested, 1% active;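 active = inhibition above the campaign mean inhibition of all tested compounds plus 3 SD, cut at about 20% in these data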;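 note: 0% = DMSO wells given NPY plus isoproterenol and 100% = isoproterenol alone without NPY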
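Test system: HEK293 cells co-expressing NPY Y1 receptor and cyclic-nucleotide gated channel; Also added: NPY (25 nM), isoproterenol (1 µM), Ro 20-1724 (25 µM); Compound dosing: one concentration, 3.6 µM, in 0.4% DMSO; Timing: dye 3 h, compound 60 min room temperature, stimulation 45 min; Technique: Membrane-potential fluorescent dye readout.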
NPY-Y1 confirm: confirmation of human NPY-Y1 receptor potentiators or agonists. cell-based NPY-Y1 potentiator/agonist assay. shares compounds with NPY1 pot ag. activation, % at 3.6 µM. 280 tested, 20% active; in the data active = activation above about 45%;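 note: cells challenged with NPY at its EC10 plus isoproterenol stimulus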
NPY-Y2 counter: potentiates or activates NPY-Y2, counter-screen for NPY-Y1 hits. AID 1649. activation, % at 3.6 µM. shares compounds with NPY1 pot ag. HEK293-CNG cells, membrane-potential fluorescence (FLIPR), 1536-well. 280 tested, 20% active; in the data active = activation above about 33%
NPY-Y1 ag: human NPY-Y1 agonism as potentiator counter-screen. HEK293 Y1-CNGC, membrane potential fluorescence, agonist mode. activation, % at 3.6 µM. 280 tested, 50% active. shares compounds with NPY1 pot ag;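 active = percent activation above the mean of DMSO-only control wells plus 3 SD of those wells, cut at about 18% in these data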;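 note: cells challenged with isoproterenol plus Ro 20-1724 with no NPY in test wells; Y1 agonism lowers isoproterenol-driven cAMP and reduces probe fluorescence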
NPY-Y2 ag: counter-screen for NPY-Y1 potentiators or agonists: agonists of NPY-Y2; shares compounds with NPY1 pot ag; HEK293 Y2-CNGC, membrane potential fluorescence, agonist mode; activation, % at 3.6 µM; 280 tested, 67% active;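 active = activation above the solvent-only control wells' mean plus 3 SD, cut at about 11% in these data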;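 note: 0% = DMSO with isoproterenol and 100% = 40 nM NPY maximal response; agonism lowers cAMP so well fluorescence drops in active wells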
CNGC counter: counter-screen for NPY-Y1 potentiators or agonists: CNG channel inhibitors. shares compounds with NPY1 pot ag. HEK293-CNG parental, isoproterenol cAMP, membrane potential fluorescence. inhibition, % at 3.6 µM. 280 tested, 42% active;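 active = inhibition above the mean of stimulated solvent-only control wells plus 3 SD, cut at about 22% in these data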;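 note: 0% = isoproterenol-stimulated DMSO wells and 100% = unstimulated DMSO wells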
Active calls of the source: *; nt = no result shown.

SMILES	NPY1 pot ag	S1P4 antag	NPY-Y2 antag	S1P4 agonist	NPY-Y2 PAM-ag	NPY-Y1 antag	NPY-Y1 confirm	NPY-Y2 counter	NPY-Y1 ag	NPY-Y2 ag	CNGC counter
CC1CCN(C2=C(NS(=O)(=O)c3ccc(Cl)cc3)C(=O)c3ccccc3C2=O)CC1	44*	-17	-11	0	19	-17	99*	80*	65*	57*	77*
COc1ccccc1-c1nnc(NC(=O)C(C)Sc2nncn2C)s1 (configuration not stated)	-5	8	nt	2	1	2	nt	nt	nt	nt	nt
COc1cccc(C2/C(=C(\O)c3ccc4c(c3)OCO4)C(=O)C(=O)N2CCN(C)C)c1OC (configuration not stated)	-2	-10	0	-1	9	-3	nt	nt	nt	nt	nt
O=C(CSc1nc2cc(C(F)(F)F)ccc2n1Cc1ccccc1)NC1CCS(=O)(=O)C1 (configuration not stated)	48*	-10	2	1	32	-10	91*	63*	78*	53*	72*
CCCOC(=O)c1c(-c2ccc(C)cc2C)csc1NC(=O)C1C2CCC(O2)C1C(=O)O (configuration not stated)	48*	2	-1	2	25	-1	18	9	18*	13*	12
CCOC(=O)C1CCN(C2=C(NS(=O)(=O)c3ccc(Cl)cc3)C(=O)c3ccccc3C2=O)CC1	55*	10	nt	0	35	nt	72*	57*	70*	65*	57*
Cc1ccc2cc3c(NC(=O)C(C)C)nn(C)c3nc2c1	37*	-9	-1	-3	10	2	-3	-4	-2	6	1
N#Cc1c(NC(=O)c2cc([N+](=O)[O-])ccc2N2CCOCC2)sc2c1CCCC2	4	-8	0	0	7	0	nt	nt	nt	nt	nt
O=C1c2cccc3cccc(c23)C(=O)N1CCN1CCN(CC(O)COCc2ccc(Cl)cc2)CC1 (configuration not stated)	37*	-7	3	-1	29	3	41	46*	31*	57*	47*
CNCc1ccccc1Sc1cccc2ccccc12	-17	-22	12	-1	8	7	nt	nt	nt	nt	nt
CCOC(=O)c1c(-c2ccccc2)csc1NC(=O)CSc1nnc(C)s1	-25	-15	12	0	-15	9	nt	nt	nt	nt	nt
CCOCCCNC(=O)c1ccc(Cn2c(=O)[nH]c3ccsc3c2=O)cc1	-9	0	nt	1	2	11	nt	nt	nt	nt	nt
c1ccc(OCCn2c(-c3ccco3)nc3ccccc32)cc1	-30	-9	5	-1	-21	8	nt	nt	nt	nt	nt
COc1ccc(N/N=C(\C#N)C(=N)SCc2ccccc2)cc1	37*	13	nt	-2	25	-4	18	6	17	23*	15
CCc1ccc(/C([O-])=C(/C(=S)NCCN2CCOCC2)[n+]2ccccc2)cc1	-6	-21	nt	1	-8	5	nt	nt	nt	nt	nt
OC(CNC1Cc2ccccc2C1)COc1ccc(Cl)cc1 (configuration not stated)	45*	4	nt	0	23	nt	-4	6	17*	16*	-11
COc1ccc(CCNc2ccc(N3C(=O)CC(C)C3=O)cc2[N+](=O)[O-])cc1 (configuration not stated)	-4	7	nt	-1	-16	4	nt	nt	nt	nt	nt
Fc1cc(NC(=S)NCc2ccc(CNC(=S)Nc3ccc(Cl)c(F)c3)cc2)ccc1Cl	52*	-20	nt	0	44	nt	71*	51*	55*	57*	55*
CCCOc1ccc([N+](=O)[O-])cc1C1NC(=S)NC(c2ccccc2)=C1C(=O)OCC (configuration not stated)	-15	2	8	-1	-3	1	nt	nt	nt	nt	nt
CC(C)Cc1nc(N2CCN(C(=O)C(C)C)CC2)c(C#N)c2c1CCC2	31*	-2	10	-1	-9	7	-22	-8	-26	-7	-9
O=C(Nc1ccccc1N1CCCCC1)c1ccc(Cl)c([N+](=O)[O-])c1	51*	-3	nt	-1	9	-10	45*	39*	29*	38*	34*
CC(C)(C)n1nc2c(c1NC(=O)COc1ccccc1F)CS(=O)(=O)C2	-11	-17	nt	1	-8	0	nt	nt	nt	nt	nt
Brc1ccccc1OCCOCCOc1cccc2cccnc12	-16	-12	7	1	-29	8	nt	nt	nt	nt	nt
O=C(Cn1c(=O)sc2ccccc21)OC(CCl)CCl	44*	-17	0	1	24	-9	78*	49*	62*	49*	75*
CC(=O)c1ccccc1OCC(O)CN1CCN(CCN2C(=O)c3cccc4cccc(c34)C2=O)CC1 (configuration not stated)	36*	-32	nt	0	19	-7	30	27	10	20*	15
SMILES	NPY1 pot ag	S1P4 antag	NPY-Y2 antag	S1P4 agonist	NPY-Y2 PAM-ag	NPY-Y1 antag	NPY-Y1 confirm	NPY-Y2 counter	NPY-Y1 ag	NPY-Y2 ag	CNGC counter
Cc1ncc(CN2CCCC(CCC(=O)NCc3ccccc3F)C2)s1 (configuration not stated)	4	-12	nt	0	2	4	nt	nt	nt	nt	nt
COc1ccccc1/C=C/C1(C(=O)NC2CCCC2)CC(=O)N1c1ccccc1 (configuration not stated)	4	-4	nt	0	4	nt	nt	nt	nt	nt	nt
O=C(Nc1cccnc1)c1ccc(COc2cc(Cl)ccc2Cl)o1	54*	2	2	-1	6	-10	18	8	14	16*	18
COc1ccc(CNC(=O)c2c(O)c3cccc4c3n(c2=O)CCC4)cc1OC	35*	-4	2	0	-16	1	-8	0	-3	3	-1
Cn1c(-c2ccc3c(c2)OCO3)cnc1NCc1ccccc1	-15	-4	10	1	3	12	nt	nt	nt	nt	nt
Oc1ccccc1Cn1c(-c2ccccc2O)nc2ccccc21	39*	10	-7	3	31	-12	32	25	27*	26*	20
CCOC(=O)C1=C(C)N=c2sc(=C(C)C)c(=O)n2C1c1ccc(N(C)C)cc1 (configuration not stated)	1	-7	1	0	-2	5	nt	nt	nt	nt	nt
CS/C(Nc1cc(Cl)ccc1Cl)=C(/C#N)C(=O)c1ccco1	51*	-1	nt	0	6	nt	17	7	12	16*	7
Cc1ccc(CN2CCSc3ccc(C(=O)NCc4cccnc4)cc32)cc1	-14	-5	nt	1	-4	10	nt	nt	nt	nt	nt
O=C(Cc1ccccc1)NN1C(=O)C2C3C=CC([C@@H]2C1=O)C31CC1 (some centres not stated)	12	-20	0	0	4	9	nt	nt	nt	nt	nt

Screening results (PubChem)
